Series [1] concerns M14. Briefly: Dark toxicity in human M14 cells assessed as increase in LDH release at 5 uM measured after 20 mins by spectrophotometric method. The class given is cell-based. Conditions: m14, 20 min. The essentials:
(§1)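 Cells (M14 melanoma, human fibroblasts or rat H9c2 cardiomyocytes) kept 20 min at room temperature in PBS in the dark, with 5 μM compound, given alone or with equimolar 5 μM doxorubicin. Cytotoxicity read as extracellular LDH release. Triplicate measurements, n = 3.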
A general note: LDH in the medium is a marker of cell lysis.

For series [2], the system named is Fibroblast. Briefly: Cytotoxicity against 7 mW/cm'2 irradiated human fibroblasts at 5 uM coadministered with DOX measured after 20 mins by spectrophotometric method. The class given is cell-based. The method, boiled down: (§2)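 Cells (M14 melanoma, human fibroblasts or rat H9c2 cardiomyocytes) kept 20 min at room temperature in PBS under 400 nm light (7 mW/cm2), alone or with 5 μM compound, given alone or with equimolar 5 μM doxorubicin. Damage read as extracellular LDH release. Triplicate measurements, n = 3.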

Series [3] has as its system M14. The series can be described thus: Cytotoxicity against 7 mW/cm'2 irradiated human M14 cells assessed as increase in LDH release at 5 uM measured after 20 mins by spectrophotometric method. The class given is functional, cell-based. The essentials: as §2
The test system of series [4] is Fibroblast. Briefly: Dark toxicity against human fibroblasts at 5 uM measured after 20 mins co-incubated with doxorubicin by spectrophotometric method. The class given is cell-based. The method, boiled down: as §1
The target in series [5] is T1, ATP-binding cassette sub-family C member 4 (Homo sapiens, UniProt O15439).
T1 sequence (O15439 whole entry): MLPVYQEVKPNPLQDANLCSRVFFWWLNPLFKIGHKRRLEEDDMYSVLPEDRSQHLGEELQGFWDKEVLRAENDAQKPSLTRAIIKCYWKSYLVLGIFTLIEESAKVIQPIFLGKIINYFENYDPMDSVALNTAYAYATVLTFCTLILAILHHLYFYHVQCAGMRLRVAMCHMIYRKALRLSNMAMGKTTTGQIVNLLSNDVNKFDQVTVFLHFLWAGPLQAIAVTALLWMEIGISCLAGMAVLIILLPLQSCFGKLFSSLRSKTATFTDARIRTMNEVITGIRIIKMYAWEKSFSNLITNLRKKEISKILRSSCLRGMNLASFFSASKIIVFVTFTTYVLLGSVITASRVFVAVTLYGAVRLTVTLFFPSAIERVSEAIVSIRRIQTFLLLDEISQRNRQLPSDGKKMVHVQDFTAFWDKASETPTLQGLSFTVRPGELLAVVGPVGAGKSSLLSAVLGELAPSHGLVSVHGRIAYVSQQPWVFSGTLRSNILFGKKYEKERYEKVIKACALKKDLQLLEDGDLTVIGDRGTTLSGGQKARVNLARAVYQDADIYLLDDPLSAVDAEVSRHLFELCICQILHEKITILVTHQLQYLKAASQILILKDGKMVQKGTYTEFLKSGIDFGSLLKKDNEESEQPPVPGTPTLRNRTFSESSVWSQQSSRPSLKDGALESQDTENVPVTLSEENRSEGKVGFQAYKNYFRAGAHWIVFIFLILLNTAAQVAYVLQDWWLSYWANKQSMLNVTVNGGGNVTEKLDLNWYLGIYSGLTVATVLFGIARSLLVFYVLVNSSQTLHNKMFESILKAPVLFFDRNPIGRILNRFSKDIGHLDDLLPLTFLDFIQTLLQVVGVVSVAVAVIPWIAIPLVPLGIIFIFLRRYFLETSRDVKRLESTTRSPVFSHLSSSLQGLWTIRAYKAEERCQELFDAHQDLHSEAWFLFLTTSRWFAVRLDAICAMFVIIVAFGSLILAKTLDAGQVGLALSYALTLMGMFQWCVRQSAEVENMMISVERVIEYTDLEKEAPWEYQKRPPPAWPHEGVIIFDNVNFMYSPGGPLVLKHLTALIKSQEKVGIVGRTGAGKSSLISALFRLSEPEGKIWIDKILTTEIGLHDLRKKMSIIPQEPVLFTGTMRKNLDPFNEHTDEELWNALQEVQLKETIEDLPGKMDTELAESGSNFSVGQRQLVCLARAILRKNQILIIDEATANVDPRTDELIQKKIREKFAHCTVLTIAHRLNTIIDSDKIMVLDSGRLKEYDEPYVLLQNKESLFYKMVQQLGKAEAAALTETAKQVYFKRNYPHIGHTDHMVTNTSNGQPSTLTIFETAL
The series can be described thus: Inhibition of MRP4 in 7 mW/cm'2 irradiated human M14 cells assessed as nitration of tyrosine in MRP4 at 5 uM measured after 20 mins in presence of doxorubicin by immunoblotting. The essentials: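 M14 melanoma cells held 20 min at room temperature in PBS under 400 nm light (7 mW/cm2) with 5 μM compound, alone or with equimolar doxorubicin. Nitrated ABC transporters (Pgp, MRP1, MRP4, BCRP) detected by immunoblot.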
(In general: A western blot detects proteins with antibodies after separation by electrophoresis.)

Series [6] deals with Multidrug resistance-associated protein 1 (Homo sapiens, UniProt P33527). The series can be described thus: Inhibition of MRP1 in 7 mW/cm'2 irradiated human M14 cells assessed as reduction in ATPase activity at 5 uM measured after 20 mins in presence of doxorubicin by immunoblotting. The essentials: (§3)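 M14 melanoma cells held 20 min at room temperature in PBS under 400 nm light (7 mW/cm2) with 5 μM compound, alone or with equimolar doxorubicin. Transporter ATPase activity then measured; n = 3.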
Sequence of Multidrug resistance-associated protein 1 (P33527 whole entry): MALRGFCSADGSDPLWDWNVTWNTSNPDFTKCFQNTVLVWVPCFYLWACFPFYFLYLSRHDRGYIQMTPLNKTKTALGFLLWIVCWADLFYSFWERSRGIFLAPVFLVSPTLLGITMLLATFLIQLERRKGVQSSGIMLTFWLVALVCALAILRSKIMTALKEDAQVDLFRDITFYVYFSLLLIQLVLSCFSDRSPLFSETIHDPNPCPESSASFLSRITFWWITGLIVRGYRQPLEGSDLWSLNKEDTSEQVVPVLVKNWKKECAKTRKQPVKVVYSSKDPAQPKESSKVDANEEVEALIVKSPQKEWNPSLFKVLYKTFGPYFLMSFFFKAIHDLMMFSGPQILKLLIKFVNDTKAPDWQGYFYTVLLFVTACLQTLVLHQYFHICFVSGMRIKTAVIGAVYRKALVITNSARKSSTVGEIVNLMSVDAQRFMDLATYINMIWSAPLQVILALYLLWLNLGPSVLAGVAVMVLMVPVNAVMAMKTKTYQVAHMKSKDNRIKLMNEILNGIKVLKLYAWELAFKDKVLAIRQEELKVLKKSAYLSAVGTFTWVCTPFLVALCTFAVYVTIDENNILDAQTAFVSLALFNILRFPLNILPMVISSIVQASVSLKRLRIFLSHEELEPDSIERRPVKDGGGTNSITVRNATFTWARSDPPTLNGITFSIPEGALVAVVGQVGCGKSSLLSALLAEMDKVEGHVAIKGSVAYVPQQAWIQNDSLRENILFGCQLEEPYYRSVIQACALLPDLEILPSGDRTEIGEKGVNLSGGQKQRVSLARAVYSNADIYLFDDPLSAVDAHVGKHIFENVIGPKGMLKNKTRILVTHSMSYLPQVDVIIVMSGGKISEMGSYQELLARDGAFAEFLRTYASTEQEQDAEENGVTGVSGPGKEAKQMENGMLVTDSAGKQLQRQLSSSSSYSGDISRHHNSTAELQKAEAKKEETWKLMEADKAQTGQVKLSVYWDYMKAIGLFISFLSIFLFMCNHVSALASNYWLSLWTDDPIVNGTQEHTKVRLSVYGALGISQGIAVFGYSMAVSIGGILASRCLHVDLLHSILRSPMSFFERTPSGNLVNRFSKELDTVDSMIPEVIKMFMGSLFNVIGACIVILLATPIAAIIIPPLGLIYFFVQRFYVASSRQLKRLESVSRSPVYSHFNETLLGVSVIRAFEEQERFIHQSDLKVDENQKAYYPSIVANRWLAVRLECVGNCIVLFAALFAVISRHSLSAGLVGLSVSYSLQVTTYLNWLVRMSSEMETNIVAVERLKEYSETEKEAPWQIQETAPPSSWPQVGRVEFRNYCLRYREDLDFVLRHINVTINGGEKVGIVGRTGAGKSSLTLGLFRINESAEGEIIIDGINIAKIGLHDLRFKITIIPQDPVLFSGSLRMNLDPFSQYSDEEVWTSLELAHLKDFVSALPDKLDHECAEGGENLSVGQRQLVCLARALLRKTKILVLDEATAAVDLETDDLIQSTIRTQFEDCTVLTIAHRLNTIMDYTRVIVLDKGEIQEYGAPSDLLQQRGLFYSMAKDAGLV

In series [7] the target is T2, Broad substrate specificity ATP-binding cassette transporter ABCG2 (Homo sapiens, UniProt Q9UNQ0).
T2 sequence (Q9UNQ0 whole entry): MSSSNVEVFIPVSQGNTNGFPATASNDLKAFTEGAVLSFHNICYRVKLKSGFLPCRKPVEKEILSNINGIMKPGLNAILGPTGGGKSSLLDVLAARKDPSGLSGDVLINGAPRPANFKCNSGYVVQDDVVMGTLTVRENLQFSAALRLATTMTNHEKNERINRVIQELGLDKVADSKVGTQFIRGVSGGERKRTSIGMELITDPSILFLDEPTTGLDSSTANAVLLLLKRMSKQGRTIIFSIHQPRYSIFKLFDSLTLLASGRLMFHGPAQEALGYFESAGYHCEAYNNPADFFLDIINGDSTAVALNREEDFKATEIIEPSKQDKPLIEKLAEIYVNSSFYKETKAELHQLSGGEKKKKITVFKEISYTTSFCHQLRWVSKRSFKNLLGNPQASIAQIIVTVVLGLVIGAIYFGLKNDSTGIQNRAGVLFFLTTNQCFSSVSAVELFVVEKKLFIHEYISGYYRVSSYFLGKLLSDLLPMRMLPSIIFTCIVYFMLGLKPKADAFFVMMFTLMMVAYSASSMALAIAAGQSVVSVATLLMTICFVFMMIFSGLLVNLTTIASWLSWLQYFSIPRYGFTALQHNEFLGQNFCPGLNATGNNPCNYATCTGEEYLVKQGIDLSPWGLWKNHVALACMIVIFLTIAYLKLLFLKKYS
Briefly: Inhibition of BCRP in 7 mW/cm'2 irradiated human M14 cells assessed as reduction in ATPase activity at 5 uM measured after 20 mins in presence of doxorubicin by immunoblotting. The essentials:
as §3

For series [8], the species on record is Bos taurus. The series can be described thus: Binding affinity to calf thymus duplex DNA at 10 uM by fluorescence spectroscopic method.

Structures are written as SMILES. Activity calls are given as the source filed them. The calls are words filed in the database; no cut-off is given here.

Regarding `NCCCNc1ccc([N+](=O)[O-])c(C(F)(F)F)c1`, the Activity result in series [1], in series [2] and in series [4] was “Non-Toxic” each time. For the same molecule, in series [3], the result was inactive. Also, the “inhibition (INH)” value in series [5], in series [6] and in series [7] was “Active” each time.
As for `COc1cccc2c1C(=O)c1c(O)c3c(c(O)c1C2=O)C[C@@](O)(C(=O)COC(=O)c1ccc(C(=O)NCCCNc2ccc([N+](=O)[O-])c(C(F)(F)F)c2)cc1)C[C@@H]3O[C@H]1C[C@H](N)[C@H](O)[C@H](C)O1.Cl`, the outcome in series [8] was Active.

Source of the values: ChEMBL document CHEMBL4000256, “Light-Regulated NO Release as a Novel Strategy To Overcome Doxorubicin Multidrug Resistance” (ACS Med Chem Lett, 2017).
